Experimental data as given in ChEMBL document CHEMBL5223075, “Discovery of thienothiazolocarboxamide analogues as novel anti-tubercular agent” (Bioorg Med Chem, 2020).
Values after ≈ are worked out from the molar mass of the structure shown. Active and inactive are the calls of the source. The rule behind the calls is not given here.

Tests used:
[1] = test system: Mycobacterium tuberculosis; assay: Antitubercular activity against Mycobacterium tuberculosis H37Rv ATCC 27294 expressing the green fluorescence protein assessed as inhibition of bacterial growth by measuring GFP fluorescence incubated for 5 days by fluorescence based plate reader analysis; assay type: functional, organism-based; conditions: H37Rv ATCC 27294, 120 h
Method in brief: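 H37Rv-GFP was grown 14 days in 7H9/OADC/Tween/glycerol/hygromycin, washed, and seeded at ~3×10^6 CFU/mL. Compounds were given as 10-point 2-fold series starting at 20 or 1 µM, in 1% DMSO final. Plates ran 5 days at 37°C, 5% CO2, with rifampicin 1 µg/mL as positive control. GFP fluorescence was read and IC50 taken from a 4-parameter sigmoid fit.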

[2] = test system: Mycobacterium tuberculosis; assay: Antitubercular activity against Mycobacterium tuberculosis H37Rv ATCC 27294 expressing the green fluorescence protein infected in mouse RAW264.7 cells assessed as inhibition of bacterial growth pre-infected with cell followed by compound addition and measured after 5 days by Hoechst 33342 staining based analysis; assay type: functional, organism-based; conditions: H37Rv ATCC 27294, RAW264.7, 120 h
Method in brief: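 RAW 264.7 cells, passages 2-9, were infected with washed H37Rv-GFP at MOI 20 for 2 h at 37°C with shaking. Cells were washed and plated at 20,000/well over 2-fold compound dilutions for 5 days. Nuclei were stained with 5 µM Hoechst (final) and 3 fields/well imaged. Four parameters (cell count, bacterial area, area per infected cell, infected-cell ratio) were each fitted by 4-parameter sigmoid, and the IC50s averaged.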

[3] = Metabolic stability in human liver microsome assessed as phase I mediated metabolite formation by measuring half-life; assay type: ADME; conditions: microsomes
[4] = Metabolic stability in mouse liver microsome assessed as phase I mediated metabolite formation by measuring half-life; assay type: ADME; conditions: microsomes
[5] = Solubility of the compound at pH 7.4; assay type: physicochemical; conditions: buffer
[6] = Solubility of the compound at pH 2.1; assay type: physicochemical; conditions: buffer
[7] = Metabolic stability in human liver microsome assessed as phase II mediated metabolite formation by measuring half-life; assay type: ADME; conditions: microsomes
[8] = Metabolic stability in mouse liver microsome assessed as phase II mediated metabolite formation by measuring half-life; assay type: ADME; conditions: microsomes
[9] = Stability in human plasma measured after 2 hrs; assay type: ADME, cell-free; conditions: read-out: Stability
[10] = Stability in mouse plasma measured after 2 hrs; assay type: ADME, cell-free; conditions: read-out: Stability
[11] = Protein binding in human plasma; assay type: ADME, cell-free; conditions: read-out: PPB (converted)
[12] = Protein binding in mouse plasma; assay type: ADME, cell-free; conditions: read-out: PPB (converted)
A549 = assay: Cytotoxicity against human A549 cells assessed as inhibition of cell growth; assay type: functional, cell-based
[13] = Cytotoxicity against HEK293 cells assessed as inhibition of cell growth; assay type: toxicity, cell-based; conditions: human
HepG2 = assay: Cytotoxicity against human HepG2 cells assessed as inhibition of cell growth; assay type: functional, cell-based
Jurkat = assay: Cytotoxicity against human Jurkat cells assessed as inhibition of cell growth; assay type: functional, cell-based
[14] = Genotoxicity in Salmonella typhimurium TA98 by Ames mutagenicity test; assay type: toxicity; conditions: salmonella enterica subsp. enterica serovar typhimurium
[15] = Genotoxicity in Salmonella typhimurium TA100 by Ames mutagenicity test; assay type: toxicity; conditions: salmonella enterica subsp. enterica serovar typhimurium
[16] = Genotoxicity in Salmonella typhimurium TA98 in the presence of S9 fraction by Ames mutagenicity test; assay type: toxicity, subcellular; conditions: salmonella enterica subsp. enterica serovar typhimurium
[17] = Genotoxicity in Salmonella typhimurium TA100 in the presence of S9 fraction by Ames mutagenicity test; assay type: toxicity, subcellular; conditions: salmonella enterica subsp. enterica serovar typhimurium
[18] = Half-life in BALB/c mouse at 3 mg/kg, iv by LC-MS analysis; assay type: ADME, organism-based; conditions: in vivo
Method in brief: (§1)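 Female BALB/c mice, 6-8 weeks old. Dosed i.v. at 2 or 3 mg/kg, or orally at 10 mg/kg. Vehicles varied by compound: DMSO/Captisol, DMSO/PEG400/SBE-b-CD, or DMSO/Cremophor EL/Captisol. Blood was held at 4°C within 1 h, then centrifuged at 3200 × g for 10 min at 4°C. Plasma was kept at 4°C, and compound levels were measured by LC-MS.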

[19] = Clearance in BALB/c mouse at 3 mg/kg, iv by LC-MS analysis; assay type: ADME, organism-based; conditions: in vivo; method in brief: as §1
[20] = Volume of distribution at steady state in BALB/c mouse at 3 mg/kg, iv by LC-MS analysis; assay type: ADME, organism-based; conditions: in vivo, read-out: Vdss; method in brief: as §1
[21] = Half-life in BALB/c mouse at 10 mg/kg, po by LC-MS analysis; assay type: ADME, organism-based; conditions: in vivo; method in brief: as §1
[22] = Cmax in BALB/c mouse at 10 mg/kg, po by LC-MS analysis; assay type: ADME, organism-based; set-up: dose 10 mg/kg, route po; conditions: in vivo; method in brief: as §1
[23] = AUClast in BALB/c mouse at 10 mg/kg, po by LC-MS analysis; assay type: ADME, organism-based; set-up: dose 10 mg/kg, route po; conditions: in vivo; method in brief: as §1
[24] = Oral bioavailability in BALB/c mouse at 10 mg/kg by LC-MS analysis; assay type: ADME, organism-based; conditions: in vivo; method in brief: as §1
[25] = Drug concentration in BALB/c mouse plasma at 10 mg/kg, po by LC-MS analysis; assay type: ADME, organism-based; conditions: in vivo; method in brief: as §1
[26] = Drug concentration in BALB/c mouse lung at 10 mg/kg, po by LC-MS analysis; assay type: ADME, organism-based; conditions: in vivo; method in brief: as §1
[27] = Ratio of drug concentration in lung to plasma in BALB/c mouse at 10 mg/kg, po by LC-MS analysis; assay type: ADME, organism-based; method in brief: as §1
[28] = Tmax in BALB/c mouse at 10 mg/kg, po by LC-MS analysis; assay type: ADME, organism-based; conditions: in vivo; method in brief: as §1
[29] = test system: Mycobacterium tuberculosis; assay: Antibacterial activity against Mycobacterium tuberculosis H37Rv ATCC 27294 infected in BALB/c mouse assessed as reduction in CFU in lungs at 50 mg/kg, po administered five times a week for 28 days; assay type: functional, organism-based; conditions: time 28.0 day
Method in brief: (§2)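 Female BALB/c mice, 6-8 weeks old, were infected intranasally with ~300-600 CFU H37Rv, 5 mice per group. Oral gavage began at day 21, 5 days/week for 4 weeks. Lungs were taken a day after the last dose, homogenized in PBS, serially diluted and plated in duplicate on 7H11-OADC agar for 2-5 weeks at 37°C. Detection limit ~2.3 logs. Bonferroni test against vehicle-treated mice.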

[30] = test system: Mycobacterium tuberculosis; assay: Antibacterial activity against Mycobacterium tuberculosis H37Rv ATCC 27294 infected in BALB/c mouse assessed as reduction in CFU in lungs at 20 mg/kg, po administered five times a week for 28 days; assay type: functional, organism-based; conditions: time 28.0 day; method in brief: as §2
[31] = test system: Mycobacterium tuberculosis; assay: Antibacterial activity against Mycobacterium tuberculosis H37Rv ATCC 27294 infected in BALB/c mouse assessed as reduction in bacterial burden in lungs at 100 mg/kg, po administered five times a week for 28 days; assay type: functional; conditions: time 28 day; method in brief: as §2
[32] = test system: Mycobacterium tuberculosis; assay: Antibacterial activity against Mycobacterium tuberculosis H37Rv ATCC 27294 infected in BALB/c mouse assessed as decrease in number of CFU in lungs at 100 mg/kg, po administered five times a week for 28 days; assay type: functional; conditions: time 28 day; method in brief: as §2

In the case of O=C(Nc1ccc(-c2ccc(F)cn2)cc1)c1cc2sc(NCCN3CCOCC3)nc2s1, the IC50 [1] is reported as 0.76 µM, the IC50 [2] is reported as 0.19 µM and the t1/2 [3] is reported as > 1 h. It also gave a t1/2 [4] of 0.758 h, a solubility [5] of 0.76 µg/mL (≈ 1.57 µM) and a solubility [6] of 43.6 µg/mL (≈ 90.2 µM). The t1/2 [7] was > 1 h, the t1/2 [8] was > 1 h and the remaining at 2 h [9] was 98.2%. The remaining at 2 h [10] was > 100%, the fraction unbound [11] was 0.002 and the fraction unbound [12] was 0.002. For the same compound, the IC50 (A549) was > 50 µM, the IC50 [13] was > 50 µM and the IC50 (HepG2) was > 50 µM. The IC50 (Jurkat) was > 50 µM, the Activity [14] was “Non-Toxic” and the Activity [15] was “Non-Toxic”. The Activity [16] was “Non-Toxic”, the Activity [17] was “Non-Toxic” and the half-life [18] was 1.2 h. The clearance [19] was 14.9 mL/min/kg, the Vd [20] was 1.52 L/kg and the half-life [21] was 2.3 h. For the same compound, the Cmax [22] was 2940 ng/mL, the AUC(0-t) [23] was 10400 ng·h/mL and the bioavailability [24] was 102%. It also gave a Cp [25] of 3380 ng/mL, a Ct [26] of 16180 ng/mL and a Kp [27] of 4.8. For the same compound, the Tmax [28] was 1 h, the Activity [29] was “Active” and the Activity [30] was “inactive”. For the same compound, the “log(activity)” value [31] was 4 and the Activity [32] was 2.7 log10CFU.
